Test results published in ChEMBL document CHEMBL1142373 (J Med Chem, 2008).
In brackets after ≈: the same amount, converted by molar mass.

How the values were obtained:
[1] = system: Plasmodium falciparum; assay: Antiplasmodial activity against chloroquine-sensitive Plasmodium falciparum 3D7 by [3H]hypoxanthine incorporation; type: functional, organism-based
[2] = Cytotoxicity against human Daudi cells after 48 hrs by MTT assay; type: cell-based; details: read-out: TC50
Outline: (§1)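 NSO (3000 cells/well) and Daudi (300 cells/well) cells were grown in RPMI 1640 with 5% FCS. Compounds in DMSO were added 12 h after plating and left 48 h. MTT was then added (20 µL of 5 mg/mL stock, 2 h, 37 °C), followed by SDS/DMF lysis buffer overnight, with OD read at 570 nm. TC50 is reported; at least two experiments in triplicate.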

[3] = Cytotoxicity against human lymphocytes after 48 hrs by MTT assay; type: cell-based, Lymphocyte; details: read-out: TC50
Outline: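 Donor PBMC were separated on Ficoll-Hypaque and stimulated with 5 µg/mL PHA, then plated at 20000 cells/well. Compounds in DMSO were added 12 h later and left 48 h. Read-out was MTT formazan (2 h, 37 °C), extracted overnight in SDS/DMF buffer, with OD at 570 nm. TC50 is reported; at least two runs in triplicate.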

[4] = Cytotoxicity against mouse NSO cells after 48 hrs by MTT assay; type: cell-based; details: read-out: TC50; outline: as §1
[5] = system: Plasmodium falciparum; assay: Antiplasmodial activity against chloroquine-sensitive Plasmodium falciparum D10 by parasite lactate dehydrogenase assay; details: D10, 72 h
[6] = system: Plasmodium falciparum; assay: Antiplasmodial activity against chloroquine-resistant Plasmodium falciparum K1 by [3H]hypoxanthine incorporation; type: functional, organism-based
[7] = system: Plasmodium falciparum; assay: Antiplasmodial activity against chloroquine-resistant Plasmodium falciparum W2 by [3H]hypoxanthine incorporation; type: functional, organism-based
[8] = system: Plasmodium chabaudi; assay: Antimalarial activity against Plasmodium chabaudi AS infected CD1 mice (Mus musculus) assessed as suppression of parasitaemia at 50mg/kg, perorally after 4 days; type: functional
Outline: (§2)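 Female CD1 mice (20–25 g) got 0.2 mL i.v. of donor blood diluted to 1% parasitaemia (1 × 10^7 infected erythrocytes/mL). Oral dosing started 2–4 h post-inoculation as a 0.2 mL bolus once daily for 4 days, in 10% Tween-80/EtOH plus sterile PBS. On day 5, Giemsa-stained smears were read by microscopy. % suppression = [(C−T)/C]×100; five mice per group.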

[9] = Cytotoxicity against human KB cells by MTT assay; type: cell-based; details: read-out: TC50 (the source's name)
[10] = Lipophilicity, Log D at pH 7.2; type: physicochemical; details: buffer
[11] = system: Candida parapsilosis; assay: Antifungal activity against Candida parapsilosis ATCC 22019; type: functional; details: Lodderomyces parapsilosis
[12] = system: Aspergillus flavus; assay: Antifungal activity against Aspergillus flavus ATCC 204304; type: functional
[13] = Lipophilicity, Log D at pH 5.5; type: physicochemical; details: buffer
[14] = system: Candida albicans; assay: Antifungal activity against Candida albicans; type: functional
[15] = system: Cryptococcus neoformans; assay: Antifungal activity against Cryptococcus neoformans; type: functional
[16] = Lipophilicity, Log D at pH 7.4; type: physicochemical; details: buffer
[17] = system: Pichia kudriavzevii; assay: Antifungal activity against Candida krusei ATCC 6258; type: functional
[18] = system: Aspergillus fumigatus; assay: Antifungal activity against Aspergillus fumigatus; type: functional
[19] = system: Plasmodium falciparum; assay: Antiplasmodial activity against chloroquine-sensitive Plasmodium falciparum D10 by [3H]hypoxanthine incorporation; type: functional, organism-based
[20] = system: Plasmodium berghei; assay: Reduced parasitemia in Plasmodium berghei ANKA infected CD1 mice (Mus musculus) at 10 mg/kg peroral dose after 4 days; type: functional; design: scale not given: the % may be the effect or the level left; details: route oral; outline: as §2
[21] = system: Plasmodium chabaudi; assay: Antimalarial activity against Plasmodium chabaudi AS infected CD1 mice (Mus musculus) assessed as suppression of parasitaemia at 10 mg/kg, perorally after 4 days; type: functional; details: route oral; outline: as §2
[22] = system: Plasmodium berghei; assay: Reduced parasitemia in Plasmodium berghei ANKA infected CD1 mice (Mus musculus) at 150 mg/kg peroral dose after 4 days; type: functional; design: scale not given: the % may be the effect or the level left; details: route oral; outline: as §2
[23] = system: Aspergillus fumigatus; assay: Antifungal activity against itraconazole resistant Aspergillus fumigatus; type: functional
[24] = system: Plasmodium berghei; assay: Reduced parasitemia in Plasmodium berghei ANKA infected CD1 mice (Mus musculus) at 30 mg/kg dose after 4 days; design: scale not given: the % may be the effect or the level left

| SMILES | IC50 [1] [nM] | IC50 [5] [nM] | IC50 [6] [nM] | IC50 [7] [nM] | CC50 [9] [nM] | also measured |
| --- | --- | --- | --- | --- | --- | --- |
| Clc1ccc(C(c2ccccc2)(c2ccc(CN3CCNCC3)cc2)n2ccnc2)cc1 (racemic) | 55.4 | 84.1 | – | – | – | CC50 at 48 h [2]: 15800 nM; CC50 at 48 h [3]: 13700 nM; CC50 at 48 h [4]: 16200 nM |
| Clc1ccc(C(c2ccc(CN3CCCC3)cc2)(c2cccs2)n2ccnc2)cc1 (racemic) | 3570 | 1360 | 1780 | 6690 | – | – |
| c1ccc2c(C(c3ccc(CN4CCCC4)cc3)n3ccnc3)ccnc2c1 (racemic) | 5030 | 7480 | 379 | 1790 | – | – |
| Clc1cccc(C(c2ccc(CN3CCCC3)cc2)(c2nccs2)n2ccnc2)c1 (racemic) | 314 | 484 | 66.7 | 1850 | – | CC50 at 48 h [2]: 57500 nM; CC50 at 48 h [3]: 80500 nM; CC50 at 48 h [4]: 52900 nM; Activity [8]: 73.1% |
| Clc1ccc2c(C(c3ccccc3)(c3ccc(CN4CCCC4)cc3)n3ccnc3)ccnc2c1 (racemic) | 148 | 168 | 60 | 10 | 51800 | – |
| Clc1ccc(C(c2ccc(CN3CCCC3)cc2)(c2ccc(CN3CCCC3)cc2)n2ccnc2)cc1 | 26.1 | 48.4 | 11.7 | 39.2 | – | logD [10]: 1.4; MIC [11]: > 32 µg/mL; CC50 at 48 h [2]: 58700 nM; CC50 at 48 h [3]: 68500 nM; MIC [12]: > 32 µg/mL; CC50 at 48 h [4]: 47000 nM; logD [13]: 0.67; MIC [14]: > 32 µg/mL; Activity [8]: 94%; MIC [15]: > 32 µg/mL; logD [16]: 1.56; MIC [17]: > 32 µg/mL; MIC [18]: > 32 µg/mL |
| CCN(CC)Cc1ccc(C(c2ccccc2)(c2ccc(Cl)cc2)n2ccnc2)cc1 (racemic) | – | 415 | 0.48 | 41.4 | – | – |
| CCN(CC)Cc1ccc(C(c2cccc(Cl)c2)n2cncn2)cc1 (racemic) | > 10000 | – | 3700 | > 10000 | – | IC50 [19]: > 10000 nM |
| Clc1cccc(C(c2ccc(CN3CCCC3)cc2)(c2ccccn2)n2ccnc2)c1 (racemic) | 349 | 619 | 155 | 157 | 27200 | – |
| Fc1ccc(C(c2ccc(CN3CCCC3)cc2)(c2ccnc3cc(Cl)ccc23)n2ccnc2)cc1 (racemic) | 66.9 | 85.8 | 67 | 2 | 33000 | MIC [11]: > 32 µg/mL; MIC [12]: > 32 µg/mL; MIC [14]: 8 µg/mL (≈ 16.1 µM); Activity [8]: 99.4%; MIC [15]: > 32 µg/mL; MIC [17]: > 32 µg/mL; MIC [18]: > 32 µg/mL |
| CCN(CC)CCCC(C)Nc1ccnc2cc(Cl)ccc12 (centres undefined) [CHLOROQUINE] | – | – | – | – | 207000 | Activity [20]: 89.1%; Activity [21]: 100% |
| Clc1ccc(C(c2ccccc2)(c2ccc(CN3CCOCC3)cc2)n2ccnc2)cc1 (racemic) | 561 | 726 | – | – | – | CC50 at 48 h [2]: 15600 nM; CC50 at 48 h [3]: 13300 nM; CC50 at 48 h [4]: 16000 nM |
| Clc1ccccc1C(c1ccccc1)(c1ccccc1)n1ccnc1 [CLOTRIMAZOLE] | – | – | – | – | 88100 | MIC [11]: 2 µg/mL (≈ 5.8 µM); MIC [12]: 4 µg/mL (≈ 11.6 µM); MIC [14]: 0.03 µg/mL (≈ 0.087 µM); Activity [22]: 28.3%; Activity [8]: 6%; MIC [23]: 4 µg/mL (≈ 11.6 µM); MIC [15]: 2 µg/mL (≈ 5.8 µM); MIC [17]: 2 µg/mL (≈ 5.8 µM); MIC [18]: 4 µg/mL (≈ 11.6 µM) |
| CCN(CC)Cc1ccc(C(c2cccc(Cl)c2)n2ccnc2)cc1 (racemic) | 1290 | 1890 | 282 | 452 | – | – |
| Clc1ccc(C(c2ccccc2)(c2ccc(CN3CCCC3)cc2)n2cnc3ccccc32)cc1 (racemic) | 379 | 1030 | 23 | 376 | – | – |
| Clc1ccc(C(c2ccccc2)(c2ccc(CN3CCCC3)cc2)n2ccnc2)cc1 (racemic) | – | – | – | – | – | logD [10]: 3.13; MIC [11]: 32 µg/mL (≈ 74.8 µM); CC50 at 48 h [2]: 58500 nM; CC50 at 48 h [3]: 70300 nM; MIC [12]: > 32 µg/mL; CC50 at 48 h [4]: 51500 nM; logD [13]: 1.72; MIC [14]: 32 µg/mL (≈ 74.8 µM); Activity [8]: 94.8%; MIC [15]: 32 µg/mL (≈ 74.8 µM); logD [16]: 3.33; Activity [24]: 37.6%; MIC [17]: 16 µg/mL (≈ 37.4 µM); MIC [18]: > 32 µg/mL |
| Clc1cccc(C(c2ccc(CN3CCCC3)cc2)(c2ccoc2)n2ccnc2)c1 (racemic) | 101 | 238 | – | 167 | – | – |
| CC(C)(C)OC(=O)N1CCN(Cc2ccc(C(c3cccc(Cl)c3)n3ccnc3)cc2)CC1 (racemic) | 4110 | 5260 | 1070 | 1520 | – | – |
| Clc1cccc(C(c2ccc(CN3CCCC3)cc2)(c2cccs2)n2ccnc2)c1 (racemic) | 4270 | 7170 | 1270 | 1040 | – | – |
| Fc1ccc(C(c2ccc(Cl)cc2)(c2ccc(CN3CCCC3)cc2)n2ccnc2)cc1 (racemic) | 82 | 118 | 380 | 1.5 | 8200 | – |
| Clc1ccc2c(C(c3ccc(CN4CCCC4)cc3)n3ccnc3)ccnc2c1 (racemic) | 1810 | 1630 | 745 | 1170 | – | – |
| Clc1ccc(C(c2ccc(CN3CCCC3)cc2)(c2nccs2)n2ccnc2)cc1 (racemic) | 177 | 300 | 180 | 80 | 64200 | – |
| Clc1cccc(C(c2ccc(CN3CCNCC3)cc2)n2ccnc2)c1 (racemic) | 411 | 516 | 354 | 327 | – | – |
| Clc1cccc(C(c2ccnc3ccccc23)n2ccnc2)c1 (racemic) | > 10000 | – | 4290 | > 10000 | – | IC50 [19]: > 10000 nM |
| Clc1cccc(C(c2ccncc2)(c2ccc(CN3CCCC3)cc2)n2ccnc2)c1 (racemic) | 587 | 1230 | 510 | 415 | – | – |
| Clc1ccc(C(c2ccccc2)(c2ccc(CN3CCCC3)cc2)N2CCNCC2)cc1 (racemic) | 3840 | – | 3510 | 1560 | 20900 | IC50 [19]: > 10000 nM |
